From PubChem
PLCb3 inh: inhibitors of human phospholipase C beta3; 370,000 compounds, 0.18% hits; Q01970; inhibition, % at 12.2 µM; Purified PLC-beta3, fluorogenic substrate, fluorescence; in the data active = inhibition above about 11%
sPLA2-III inh: Inhibits HGIII-sPLA2 liposome hydrolysis, primary screen. 370,000 compounds, 0.56% hits. AID 743126. Q9NZ20. inhibition, % at 12.2 µM. QFRET BODIPY PC-A2 liposome hydrolysis, fluorescence;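 active = inhibition above mean plus 3 SD of compounds lying within the high and low control bounds, cut at about 19% in these data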
ARFGAP1 inh: inhibits rat ARF GTPase activating protein 1. Arfgap1-stimulated ARF1 GTP hydrolysis, GDP FP detection. inhibition, % at 16.5 µM. 360,000 compounds, 0.26% hits;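 active = inhibition above a per-plate limit, mean inhibition of low control wells plus 3 SD, cut at about 25% in these data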
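material = rat Arfgap1 catalytic domain, aa 1-136 | also added = human ARF1(Δ1-17)-GTP substrate | compound dosing = one concentration, 16.5 µM, DMSO 1.26% | times = GTP hydrolysis reaction 2 h at 25 °C | measured by = FP, GDP Alexa 633 tracer displaced from anti-GDP antibody, 620/688 nm | evaluation = percent inhibition of Arfgap1-stimulated GTP hydrolysis | replication = single well per compound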
PLCg1 inh: PLC-gamma1 (human) inhibition, primary screen; purified PLC-gamma1, fluorogenic substrate, fluorescence; inhibition, % at 12.2 µM; 370,000 compounds, 0.84% hits; in the data active = inhibition above about 9.5%
Target sequence (P19174 whole entry, looked up): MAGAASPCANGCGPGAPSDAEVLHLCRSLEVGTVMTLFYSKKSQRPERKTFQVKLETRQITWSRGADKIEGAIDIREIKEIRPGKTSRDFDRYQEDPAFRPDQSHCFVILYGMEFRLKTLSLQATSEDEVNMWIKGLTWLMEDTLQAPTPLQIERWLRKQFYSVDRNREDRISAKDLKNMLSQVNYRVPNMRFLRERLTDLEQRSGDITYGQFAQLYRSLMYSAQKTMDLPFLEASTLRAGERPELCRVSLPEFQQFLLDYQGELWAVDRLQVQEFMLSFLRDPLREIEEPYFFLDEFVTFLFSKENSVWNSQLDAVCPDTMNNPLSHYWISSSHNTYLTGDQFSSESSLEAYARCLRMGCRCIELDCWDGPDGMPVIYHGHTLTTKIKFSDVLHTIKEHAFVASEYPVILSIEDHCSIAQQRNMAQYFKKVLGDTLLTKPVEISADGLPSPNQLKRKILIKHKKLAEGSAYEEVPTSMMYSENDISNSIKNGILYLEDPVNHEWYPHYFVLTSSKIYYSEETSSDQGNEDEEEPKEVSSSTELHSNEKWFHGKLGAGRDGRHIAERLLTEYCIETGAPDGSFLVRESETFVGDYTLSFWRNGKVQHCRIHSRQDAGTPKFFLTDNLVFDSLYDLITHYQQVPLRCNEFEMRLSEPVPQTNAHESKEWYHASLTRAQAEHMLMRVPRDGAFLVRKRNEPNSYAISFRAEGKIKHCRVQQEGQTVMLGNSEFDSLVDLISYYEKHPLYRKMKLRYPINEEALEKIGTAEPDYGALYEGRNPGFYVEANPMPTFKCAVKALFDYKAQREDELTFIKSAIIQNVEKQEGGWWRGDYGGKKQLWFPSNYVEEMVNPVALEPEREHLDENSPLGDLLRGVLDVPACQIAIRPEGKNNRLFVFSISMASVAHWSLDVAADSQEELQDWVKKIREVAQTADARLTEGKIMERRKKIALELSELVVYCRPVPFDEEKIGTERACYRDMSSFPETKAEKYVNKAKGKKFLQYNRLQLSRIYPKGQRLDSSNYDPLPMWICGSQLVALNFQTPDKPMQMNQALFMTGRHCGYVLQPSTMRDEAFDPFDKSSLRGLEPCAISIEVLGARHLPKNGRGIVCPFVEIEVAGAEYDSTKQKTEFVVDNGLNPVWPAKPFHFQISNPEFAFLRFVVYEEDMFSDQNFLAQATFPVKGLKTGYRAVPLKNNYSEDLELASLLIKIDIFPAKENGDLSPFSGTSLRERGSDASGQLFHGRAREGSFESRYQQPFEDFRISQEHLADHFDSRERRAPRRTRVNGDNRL
ASAP1 inh: inhibitors of human ASAP1 ArfGAP activity; ASAP1-stimulated ARF1 GTP hydrolysis, GDP FP detection; inhibition, % at 16.5 µM; 360,000 compounds, 0.19% hits; AID 624377; in the data active = inhibition above about 25%
ARFGAP1 confirm: confirmation of rat ARFGAP1 inhibitors | ARFGAP1-stimulated ARF1 GTP hydrolysis, GDP tracer FP | AID 651608 | shares compounds with ARFGAP1 inh | 890 compounds, 30% hits | inhibition, % at 16.5 µM;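 active = average inhibition over triplicates above the hit cutoff set in the earlier primary screen, cut at about 25% in these data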
Large screens that a line does not name were inactive (follow-up assays come after a bar, where shown). Shown are actives, neighbours in structure and some others; about 1.9% of the full set was active somewhere.

COC(=O)[C@]12C[C@H](CC(=O)N3CCOCC3)C(=O)N(CCc3ccc(OC)c(OC)c3)C1=C[C@H](C1CCCC1)O[C@@H]2C	none (no result: ARFGAP1 inh, ASAP1 inh)
O=C(CC1SC(=Nc2ccccc2)N(CCO)C1=O)Nc1ccccc1 (stereo not given)	none
CCN(CC)C(=O)CN(c1cccc(C(F)(F)F)c1)S(C)(=O)=O	ARFGAP1 inh 30.8 | ARFGAP1 confirm inactive
CCC(=O)Nc1ccc(NC(=O)CSc2nnnn2-c2ccc3c(c2)OCCO3)cc1	ARFGAP1 inh 33.1 | ARFGAP1 confirm 41.6
CC(=O)N1CCN(c2ccc(NCc3ccc(Br)o3)cc2)CC1	none
FC(F)Oc1ccc(NC(=S)NC23CC4CC(CC(C4)C2)C3)cc1	ARFGAP1 inh 25.3 | ARFGAP1 confirm inactive
Cc1ccc(OCC(O)CN2C(=O)NC(C)(C)C2=O)cc1 (stereo not given)	ARFGAP1 inh 34.7 | ARFGAP1 confirm inactive
NS(=O)(=O)c1ccc(N/N=C/c2ccc(C(=O)O)cc2)c([N+](=O)[O-])c1	none
CC1(c2nnc(Cc3ccccc3)o2)CC(c2ccncc2)=NO1 (stereo not given)	ARFGAP1 inh 42.7 | ARFGAP1 confirm inactive
COC(=O)CSc1nnc(-c2ccc(NS(=O)(=O)c3ccc(C)c(C)c3)cc2)o1	none (no result: ARFGAP1 inh, ASAP1 inh)
COc1cccc(CNC(=O)Cn2c(-c3ccccc3)cc(C(C)=O)c2C)c1	none (no result: ARFGAP1 inh, ASAP1 inh)
COc1ccccc1CNC(=O)C(C)Sc1ccsc1[N+](=O)[O-] (stereo not given)	none
CCCCOCCCNC(=O)C[C@@H]1C(=O)N(Cc2ccc(OC)cc2)/C2=C/CCCCC[C@@]21C(=O)OCC	none (no result: ARFGAP1 inh, ASAP1 inh)
CCOC(=O)Cc1nc(-c2cccc(C(F)(F)F)c2)no1	ARFGAP1 inh 26.8 | ARFGAP1 confirm inactive
COc1ccc(N(CC(=O)Nc2cccc(C)c2)S(=O)(=O)c2c(C)n[nH]c2C)cc1	none
COC(=O)c1cc(Br)ccc1NC(=O)Nc1ccccc1	none
O=C(OC12CCCN(C1)/C(=C/c1cccc(Cl)c1)C2)c1ccco1 (stereo not given)	none (no result: ARFGAP1 inh, ASAP1 inh)
COc1cc(CN2CCNC(=O)C2CC(=O)N(C)CCN2CCOCC2)cc(OC)c1 (stereo not given)	ARFGAP1 inh 28.4 | ARFGAP1 confirm inactive
CN(C(=O)c1ccc(NC(=O)C2CCN(C(=O)OC(C)(C)C)CC2)cc1)C1CC1	ARFGAP1 inh 24.6 | ARFGAP1 confirm inactive
Cc1nn(C)c(Cl)c1/C=N/OC(=O)c1ccccc1	ARFGAP1 inh 31.8 | ARFGAP1 confirm inactive
O=C(NNC(=S)NC1CCCCC1)c1sc2ccccc2c1Cl	ARFGAP1 inh 25.5 | ARFGAP1 confirm 59.9
CN(C)c1ccc(N=Nc2ccc3ncccc3c2)cc1	none
COC(=O)[C@]12C[C@H](CC(=O)NCc3ccc(OC)c(OC)c3)C(=O)N(Cc3cccc4ccccc34)C1=C[C@H](COCc1ccccc1)O[C@@H]2C	none (no result: ARFGAP1 inh, ASAP1 inh)
COc1cccc(-n2nnc3c(=O)n(Cc4ccc(C)cc4)cnc32)c1	none
CC12CCC(=O)N1C(C(=O)NCCN1C(=O)S/C(=C\c3ccc(OC(F)F)cc3)C1=O)CS2 (stereo not given)	ARFGAP1 inh 24.6 | ARFGAP1 confirm inactive
CC[C@@]1(O)C(=O)OCc2c1cc1n(c2=O)Cc2cc3c(CN(C)C)c(O)ccc3nc2-1	ARFGAP1 inh 24.9 | ARFGAP1 confirm inactive
Nc1ccc2cc3[nH]c4cc(N)ccc4c3nc2c1	ARFGAP1 inh 46.4 | ARFGAP1 confirm 73.2
Cc1ccc(S(=O)(=O)Nc2ccc(NC(=O)Nc3cccc(C(F)(F)F)c3)cc2)cc1	ARFGAP1 inh 29.7 | ARFGAP1 confirm 29.5
COc1ccc(-c2nnc(SCC(=O)Nc3ccc(S(=O)(=O)Nc4cc(C)nc(C)n4)cc3)n2-c2ccc(OC)cc2)cc1	none (no result: ARFGAP1 inh, ASAP1 inh)
CCCCCCCNC(=O)C1(CC2CC(c3cccc(Br)c3)=NO2)CCN(C(=O)OC(C)(C)C)CC1 (stereo not given)	ARFGAP1 inh 35.7 | ARFGAP1 confirm inactive
COC(=O)[C@]12C[C@H](CC(=O)N3CCN(C(=O)c4ccco4)CC3)C(=O)N(Cc3ccco3)C1=C[C@H](C(C)(C)C)O[C@@H]2C	none (no result: ARFGAP1 inh, ASAP1 inh)
CC1(c2nnc(Cc3ccccc3)o2)CC(c2ccc(Cl)cc2)=NO1 (stereo not given)	none
Brc1ccc2nc(-c3ccc(CN4CCC5(CC4)CNc4ccccc45)cc3)c(-c3ccccc3)nc2c1	ARFGAP1 inh 25.6 | ARFGAP1 confirm inactive
COCCCN1C(=O)[C@H](CC(=O)N2CCN(C(=O)C3CC3)CC2)[C@]2(C(=O)OC)CCCCC=C12	none (no result: ARFGAP1 inh, ASAP1 inh)
COC(=O)N1C[C@H](OCc2ccccc2)[C@H]2C[C@@H]1c1ccccc1O2	none
Cc1sc(NC(=O)CSc2nnc(COc3ccccc3)n2C)c(C#N)c1C	ARFGAP1 inh 24.6 | ARFGAP1 confirm inactive
CCOC(=O)n1c(=O)n(Cc2ccccc2Cl)c2ccccc21	none
COC(=O)[C@H](C(C)C)N1Cc2nnn(CC3CCCCC3)c2-c2cc(F)ccc2S1(=O)=O	none (no result: ARFGAP1 inh, ASAP1 inh)
CC(C)CN1C(=O)N2CCc3ccccc3C2CS1(=O)=O (stereo not given)	none (no result: ARFGAP1 inh, ASAP1 inh)
CCCCNc1nc2ccccc2n1CC(=O)N1CCc2ccccc2C1	ARFGAP1 inh 47.3 | ARFGAP1 confirm inactive
O=C(COC(=O)CSc1ccc([N+](=O)[O-])cc1)NCc1cccs1	ARFGAP1 inh 26.4 | ARFGAP1 confirm inactive
N#Cc1ccc(Nc2nc(-c3ccccc3)cs2)cc1	ARFGAP1 inh 30.3 | ARFGAP1 confirm inactive
CCC(=O)N1CCN=C1SCc1ccccc1Cl	ARFGAP1 inh 28.6 | ARFGAP1 confirm inactive
O=c1[nH]cnc2c1ncn2[C@@H]1C[C@@H](O)[C@H](CO)O1	none
O=C1C(NC(=O)N2c3ccccc3C=Cc3ccccc32)CCCCN1Cc1cccc(C(F)(F)F)c1 (stereo not given)	none (no result: ARFGAP1 inh, ASAP1 inh)
COc1ccc(N2C(=O)N3[C@H](c4ccc(Br)cc4)[C@@H]4C(=O)N(C(C)(C)C)C(=O)[C@@H]4[C@]3(Cc3ccccc3)C2=O)cc1	none
Cc1cccc(N(C)S(=O)(=O)c2c[nH]c3ccc([N+](=O)[O-])cc23)c1	ARFGAP1 inh 26.1 | ARFGAP1 confirm inactive
O=S1(=O)CC2c3ccc(F)cc3CN2CN1Cc1ccccc1 (stereo not given)	none (no result: ARFGAP1 inh, ASAP1 inh)
O=S1(=O)c2ccc(N3CCN(Cc4ccccc4F)CC3)cc2Oc2ccccc2CN1Cc1cn(Cc2ccc(C(F)(F)F)cc2)nn1	none (no result: ARFGAP1 inh, ASAP1 inh)
COc1ccc(C(=O)N[C@H](C(=O)Nc2ccc(S(=O)(=O)N3CCOCC3)cc2)C(C)C)cc1	ARFGAP1 inh 25.1 | ARFGAP1 confirm inactive
Cc1ccc(CSc2sc(C(=O)c3ccccc3)c(N)c2C#N)cc1	none
O=C(OCC(=O)N1CCCC1)c1ccc(OC(F)(F)F)cc1	ARFGAP1 inh 25.0 | ARFGAP1 confirm inactive
Cc1ccc(OCc2nnc(SCC(=O)Nc3sc(C)c(C)c3C#N)n2C)cc1	none
O=C(OC12CCCN(C1)/C(=C/c1ccccc1)C2)c1ccccc1 (stereo not given)	none (no result: ARFGAP1 inh, ASAP1 inh)
CCCCOC(=O)NC(NCC(O)c1ccccc1)(C(F)(F)F)C(F)(F)F (stereo not given)	ARFGAP1 inh 30.7 | ARFGAP1 confirm inactive
COc1ccc(CN(C)C(=O)Cn2cnc(C(=O)Nc3ccc(C)c(C)c3)n2)cc1OC	ARFGAP1 inh 29.3 | ARFGAP1 confirm inactive
